Measured values pooled from the literature.
Each line is one published result; the experiments were not run side by side.
Target: Serine/threonine-protein kinase ULK1 (ULK1, Homo sapiens, UniProt O75385)
One construct used (O75385 1-1050): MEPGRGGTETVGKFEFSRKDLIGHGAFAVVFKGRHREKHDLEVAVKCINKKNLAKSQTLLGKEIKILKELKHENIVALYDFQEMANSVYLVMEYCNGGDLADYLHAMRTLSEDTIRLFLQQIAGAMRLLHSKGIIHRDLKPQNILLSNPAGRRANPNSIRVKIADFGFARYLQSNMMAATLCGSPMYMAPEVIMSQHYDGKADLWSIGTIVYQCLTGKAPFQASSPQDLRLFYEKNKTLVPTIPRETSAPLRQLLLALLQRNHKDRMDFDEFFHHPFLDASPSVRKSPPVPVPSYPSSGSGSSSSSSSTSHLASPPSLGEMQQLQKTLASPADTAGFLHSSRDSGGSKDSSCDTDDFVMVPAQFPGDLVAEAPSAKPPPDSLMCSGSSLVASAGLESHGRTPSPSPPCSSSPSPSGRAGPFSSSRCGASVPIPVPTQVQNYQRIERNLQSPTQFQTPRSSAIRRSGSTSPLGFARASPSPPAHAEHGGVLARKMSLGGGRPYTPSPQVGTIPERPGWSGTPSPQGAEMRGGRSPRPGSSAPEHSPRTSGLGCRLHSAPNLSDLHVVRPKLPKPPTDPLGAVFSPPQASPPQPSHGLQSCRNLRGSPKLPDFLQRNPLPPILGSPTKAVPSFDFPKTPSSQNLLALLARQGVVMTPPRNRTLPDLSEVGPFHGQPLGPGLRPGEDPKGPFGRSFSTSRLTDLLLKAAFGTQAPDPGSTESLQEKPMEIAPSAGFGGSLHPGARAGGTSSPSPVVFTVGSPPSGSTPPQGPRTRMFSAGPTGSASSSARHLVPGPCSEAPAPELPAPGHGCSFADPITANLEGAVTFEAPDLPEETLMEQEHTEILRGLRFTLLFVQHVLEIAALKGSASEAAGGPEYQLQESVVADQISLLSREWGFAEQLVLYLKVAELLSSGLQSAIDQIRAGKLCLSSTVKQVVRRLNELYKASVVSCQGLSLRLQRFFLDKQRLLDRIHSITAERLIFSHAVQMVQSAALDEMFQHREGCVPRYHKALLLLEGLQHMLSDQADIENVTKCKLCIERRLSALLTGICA

With `O=C(NCCCNc1ccnc(Nc2cccc(NC(=O)N3CCCC3)c2)n1)C1CCC1` the remaining activity was 75% (enzyme activity, inhibitor, radiometric; 1 µM).
For `O=C(NCc1ncc(C(F)(F)F)cc1Cl)c1ccc2c(c1)C1(CCS(=O)(=O)CC1)[C@@H](C1CC1)N2S(=O)(=O)c1ccc(F)cc1`, the remaining binding was 80% (cell-free assay, competition with immobilised ligand; 1 µM).
For `FC(F)(F)Oc1cccc(-c2cnc3ccc(-c4ccncc4)nn23)c1`, the activity vs control was 92% (enzyme activity, inhibitor, radiometric; 5 µM).
With `Cc1nn(CC(F)(F)F)cc1Nc1ncc(Br)c(NCc2ccc(S(N)(=O)=O)cc2)n1` the remaining activity was 77% (enzyme activity, inhibitor, radiometric; 1 µM).
With `CC(=O)N1CCC(c2ccc(C(=O)NC(=N)N)cc2C(F)(F)F)CC1` the remaining binding was 100% (cell-free assay, competition with immobilised ligand; 1 µM).
For `Cc1nn(CC(F)(F)F)cc1Nc1ncc(C2CC2)c(NCc2ccc(S(N)(=O)=O)cc2)n1`, the remaining activity was 106% (enzyme activity, inhibitor, radiometric; 1 µM).
`O=C1NC(=O)c2cc(Nc3ccc(F)cc3)c(Nc3ccc(F)cc3)cc21` gave a remaining signal of 102% (cell-free assay; 0.5 µM).
`Cc1nc(Cc2cccc(C(F)(F)F)c2)sc1-c1ccc(C(N)=O)nc1` has a remaining binding of 100% (cell-free assay, competition with immobilised ligand; 1 µM).
`c1cc(CN2CCOCC2)cc(Nc2ncc(C3CC3)c(NCCc3c[nH]cn3)n2)c1` gave a remaining activity of 24% (enzyme activity, inhibitor, radiometric; 1 µM).
`CO[C@H]1CC[C@H](CNc2ccc(S(=O)(=O)NC(=O)c3ccc(N4CCN(CC5=C(c6ccc(Cl)cc6)CC(C)(C)CC5)CC4)cc3Oc3cnc4[nH]ccc4c3)cc2[N+](=O)[O-])CC1` has a remaining binding of 82% (cell-free assay, competition with immobilised ligand; 1 µM).
For `O=C(Nc1cnn(-c2csc(C(=O)NC3COC3)c2)c1)Nc1ccccc1Cl`, the remaining activity was 134% (enzyme activity, inhibitor; 5 µM).
For `COc1ccc(COc2ccc(Cc3cnc(N)nc3N)cc2OC)cc1`, the remaining signal was 99.7% (cell-free assay; 0.5 µM).
The inhibition of `c1ccc(CNc2nc(N3CCOc4ccccc43)nc3c2CCCC3)cc1` is reported as -9% (target engagement in cells, inhibitor, chemoproteomics; 20 mM).
With `CS(=O)(=O)N1CCCC(NC(=O)[C@H](CCC2CCCCC2)NC(=O)c2ccc(CNc3ncnc4c3nnn4-c3ccccc3)cc2)C1` (stereo partly shown) the remaining binding was 100% (cell-free assay, competition with immobilised ligand; 0.1 µM).
`COc1cccc2c(NCc3ccccc3)nc(-n3c(N)nc4ccccc43)nc12` has an inhibition of -8.3% (target engagement in cells, inhibitor, chemoproteomics; 20 mM).
With `O=C(NCCCNc1nc(Nc2cccc(NC(=O)N3CCCC3)c2)ncc1Br)C1CCC1` the remaining activity was 2% (enzyme activity, inhibitor, radiometric; 1 µM).
For `O=C1Nc2ccc(Cl)cc2C1=Cc1cc(Cl)c(O)c(Cl)c1`, the remaining signal was 95% (cell-free assay; 0.5 µM).
For `Cc1cc(NC(=O)c2cccc3cc(-c4cccc5[nH]nc(N)c45)ccc23)ccc1F`, the activity vs control was 95% (enzyme activity, inhibitor; 0.1 µM).
With `COc1cccc(CNC(=O)c2nc3scc(COCc4ccc(C(=O)O)cc4)c3c(=O)[nH]2)c1` the remaining binding was 74% (cell-free assay, competition with immobilised ligand; 1 µM).
For `Nc1ncnc2occ(-c3ccc(NC(=O)Nc4cc(C(F)(F)F)ccc4F)cc3)c12`, the remaining signal was 48% (cell-free assay, inhibitor; 20 µM).
`CCc1ccccc1C(=O)Nc1n[nH]c2c(C)c(F)c(C3C(C#N)=C(C)N(C)C(C)=C3C#N)cc12` gave a remaining binding of 29% (cell-free assay, competition with immobilised ligand; 1 µM).
The remaining activity of `Brc1cnc(Nc2cccc(CN3CCOCC3)c2)nc1NCCc1c[nH]cn1` is reported as 3% (enzyme activity, inhibitor, radiometric; 1 µM).
